Source: ChEMBL document CHEMBL1148339, “Synthesis, structure-activity relationships, and drug resistance of beta-d-3'-fluoro-2',3'-unsaturated nucleosides as anti-HIV Agents” (J Med Chem, 2004)

Substrate: Nc1ncnc2c1ncn2[C@H]1C=C[C@@H](CO)O1
Test: Menten constant against adenosine deaminase (ADA)
Procedure, shortened: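 Deamination by calf intestinal mucosa adenosine deaminase (0.15 units, MW 33 000, in 2 mL) in phosphate buffer pH 7.4 at 25 °C, substrate 15–100 μM, monitored by UV at 265 nm. Initial rates from graphical fitting of concentration vs time; Vmax and KM from Lineweaver–Burk plot, kcat calculated from enzyme amount.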

B1: Adenosine deaminase (Bos taurus), P56658 (protein)
chain: MAQTPAFNKPKVELHVHLDGAIKPETILYYGRKRGIALPADTPEELQNIIGMDKPLSLPEFLAKFDYYMPAIAGCREAVKRIAYEFVEMKAKDGVVYVEVRYSPHLLANSKVEPIPWNQAEGDLTPDEVVSLVNQGLQEGERDFGVKVRSILCCMRHQPSWSSEVVELCKKYREQTVVAIDLAGDETIEGSSLFPGHVKAYAEAVKSGVHRTVHAGEVGSANVVKEAVDTLKTERLGHGYHTLEDATLYNRLRQENMHFEVCPWSSYLTGAWKPDTEHPVVRFKNDQVNYSLNTDDPLIFKSTLDTDYQMTKNEMGFTEEEFKRLNINAAKSSFLPEDEKKELLDLLYKAYGMPSPASAEQCL
With B1 the Km was 30 µM.
